How the values were obtained:
Conditions in all cases: stereoisomer not certain
[1] = target: T1, OR6C65 (Homo sapiens) (UniProt A6NJZ3)
T1 sequence (whole entry): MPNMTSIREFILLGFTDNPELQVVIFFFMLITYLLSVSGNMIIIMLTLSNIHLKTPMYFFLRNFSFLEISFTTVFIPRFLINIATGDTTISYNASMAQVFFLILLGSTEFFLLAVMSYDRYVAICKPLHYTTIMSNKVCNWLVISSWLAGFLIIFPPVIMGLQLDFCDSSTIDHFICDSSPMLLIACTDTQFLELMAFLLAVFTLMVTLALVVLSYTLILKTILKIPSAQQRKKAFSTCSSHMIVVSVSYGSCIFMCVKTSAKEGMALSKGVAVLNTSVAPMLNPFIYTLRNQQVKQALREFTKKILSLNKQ
Procedure, shortened: (§1)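 Whether a receptor–molecule pair is responsive (active) rests on the original authors' judgment that its measured signal was statistically different from baseline. Pairs without that judgment are non-responsive (inactive). Sources used varied assay methods, commonly transient luciferase assays in mammalian cell lines.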

[2] = target: T2, OR6C68 (Homo sapiens) (UniProt A6NDL8)
T2 sequence (whole entry): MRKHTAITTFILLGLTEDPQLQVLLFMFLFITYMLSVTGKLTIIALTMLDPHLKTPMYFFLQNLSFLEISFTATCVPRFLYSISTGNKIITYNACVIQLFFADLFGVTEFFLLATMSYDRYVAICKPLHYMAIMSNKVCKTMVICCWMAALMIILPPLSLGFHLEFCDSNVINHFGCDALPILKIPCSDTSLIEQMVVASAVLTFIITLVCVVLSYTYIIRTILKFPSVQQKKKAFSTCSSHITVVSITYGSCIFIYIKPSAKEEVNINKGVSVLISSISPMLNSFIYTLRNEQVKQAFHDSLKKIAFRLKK
Procedure, shortened: as §1

[3] = target: T3, OR6C70 (Homo sapiens) (UniProt A6NIJ9)
T3 sequence (whole entry): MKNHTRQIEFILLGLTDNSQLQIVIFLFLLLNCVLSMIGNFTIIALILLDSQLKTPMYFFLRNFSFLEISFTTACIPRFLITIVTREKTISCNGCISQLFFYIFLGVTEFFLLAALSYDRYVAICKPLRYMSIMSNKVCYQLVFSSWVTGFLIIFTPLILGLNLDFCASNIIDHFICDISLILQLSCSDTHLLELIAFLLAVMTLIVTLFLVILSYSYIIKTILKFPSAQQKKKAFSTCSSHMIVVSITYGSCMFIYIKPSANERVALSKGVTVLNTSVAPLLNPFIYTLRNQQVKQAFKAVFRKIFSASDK
Procedure, shortened: as §1

[4] = target: T4, OR6C74 (Homo sapiens) (UniProt A6NCV1)
T4 sequence (whole entry): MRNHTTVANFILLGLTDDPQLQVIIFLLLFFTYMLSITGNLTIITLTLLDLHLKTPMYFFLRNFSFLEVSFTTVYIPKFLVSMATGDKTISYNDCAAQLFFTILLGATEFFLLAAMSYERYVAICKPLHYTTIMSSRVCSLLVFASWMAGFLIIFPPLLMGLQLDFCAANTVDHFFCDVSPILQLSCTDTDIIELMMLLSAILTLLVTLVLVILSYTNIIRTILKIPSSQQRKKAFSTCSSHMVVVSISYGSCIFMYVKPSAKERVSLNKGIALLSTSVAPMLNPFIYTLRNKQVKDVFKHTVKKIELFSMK
Procedure, shortened: as §1

[5] = target: T5, OR6C75 (Homo sapiens) (UniProt A6NL08)
T5 sequence (whole entry): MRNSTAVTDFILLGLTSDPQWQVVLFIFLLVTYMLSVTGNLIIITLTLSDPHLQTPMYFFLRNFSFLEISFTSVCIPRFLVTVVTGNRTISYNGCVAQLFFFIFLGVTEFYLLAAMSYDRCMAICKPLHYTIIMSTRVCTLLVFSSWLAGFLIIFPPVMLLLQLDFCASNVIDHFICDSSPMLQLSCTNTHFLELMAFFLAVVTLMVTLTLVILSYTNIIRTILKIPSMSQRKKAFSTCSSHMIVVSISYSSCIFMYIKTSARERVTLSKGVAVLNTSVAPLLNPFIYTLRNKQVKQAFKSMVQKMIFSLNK
Procedure, shortened: as §1

[6] = target: T6, OR6C76 (Homo sapiens) (UniProt A6NM76)
T6 sequence (whole entry): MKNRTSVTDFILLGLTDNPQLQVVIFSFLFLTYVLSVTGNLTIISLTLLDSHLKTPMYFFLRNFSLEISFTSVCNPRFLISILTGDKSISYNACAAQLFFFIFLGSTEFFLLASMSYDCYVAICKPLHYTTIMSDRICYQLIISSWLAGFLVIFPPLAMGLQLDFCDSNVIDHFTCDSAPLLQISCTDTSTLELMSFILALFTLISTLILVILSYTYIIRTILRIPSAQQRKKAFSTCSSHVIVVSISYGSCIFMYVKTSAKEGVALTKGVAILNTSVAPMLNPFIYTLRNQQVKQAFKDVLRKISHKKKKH
Procedure, shortened: as §1

[7] = target: T7, OR6F1 (Homo sapiens) (UniProt Q8NGZ6)
T7 sequence (whole entry): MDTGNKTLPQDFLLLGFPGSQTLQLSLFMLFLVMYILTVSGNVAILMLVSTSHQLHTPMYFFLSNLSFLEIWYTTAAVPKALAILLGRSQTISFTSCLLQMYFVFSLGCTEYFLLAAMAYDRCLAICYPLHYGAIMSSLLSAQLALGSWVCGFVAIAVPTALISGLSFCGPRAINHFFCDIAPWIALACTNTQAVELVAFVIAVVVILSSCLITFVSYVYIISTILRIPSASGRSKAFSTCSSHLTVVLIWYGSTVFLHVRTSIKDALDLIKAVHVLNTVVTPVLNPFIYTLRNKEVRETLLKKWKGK
Procedure, shortened: as §1

[8] = target: T8, OR6J1 (Homo sapiens) (UniProt Q8NGC5)
T8 sequence (whole entry): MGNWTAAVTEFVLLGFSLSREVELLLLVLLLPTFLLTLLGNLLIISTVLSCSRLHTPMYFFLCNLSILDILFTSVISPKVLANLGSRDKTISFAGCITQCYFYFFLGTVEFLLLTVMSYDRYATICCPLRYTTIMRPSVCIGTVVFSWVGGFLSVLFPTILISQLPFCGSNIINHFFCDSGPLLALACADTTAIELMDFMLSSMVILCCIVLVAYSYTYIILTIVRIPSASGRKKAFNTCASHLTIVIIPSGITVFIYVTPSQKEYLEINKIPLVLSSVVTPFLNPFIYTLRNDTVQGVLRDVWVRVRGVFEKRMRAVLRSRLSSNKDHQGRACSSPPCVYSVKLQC
Procedure, shortened: as §1

[9] = target: T9, OR6K2 (Homo sapiens) (UniProt Q8NGY2)
T9 sequence (whole entry): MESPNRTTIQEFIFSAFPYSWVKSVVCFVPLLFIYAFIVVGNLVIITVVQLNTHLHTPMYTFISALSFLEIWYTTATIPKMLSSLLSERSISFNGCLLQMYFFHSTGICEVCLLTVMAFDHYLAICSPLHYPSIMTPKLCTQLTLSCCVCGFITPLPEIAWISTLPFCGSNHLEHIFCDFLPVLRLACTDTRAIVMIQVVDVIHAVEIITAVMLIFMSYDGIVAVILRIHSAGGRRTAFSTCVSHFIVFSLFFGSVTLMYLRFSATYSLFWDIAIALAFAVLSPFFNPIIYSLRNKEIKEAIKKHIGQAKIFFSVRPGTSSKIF
Procedure, shortened: as §1

[10] = target: T10, OR6K3 (Homo sapiens) (UniProt Q8NGY3)
T10 sequence (whole entry): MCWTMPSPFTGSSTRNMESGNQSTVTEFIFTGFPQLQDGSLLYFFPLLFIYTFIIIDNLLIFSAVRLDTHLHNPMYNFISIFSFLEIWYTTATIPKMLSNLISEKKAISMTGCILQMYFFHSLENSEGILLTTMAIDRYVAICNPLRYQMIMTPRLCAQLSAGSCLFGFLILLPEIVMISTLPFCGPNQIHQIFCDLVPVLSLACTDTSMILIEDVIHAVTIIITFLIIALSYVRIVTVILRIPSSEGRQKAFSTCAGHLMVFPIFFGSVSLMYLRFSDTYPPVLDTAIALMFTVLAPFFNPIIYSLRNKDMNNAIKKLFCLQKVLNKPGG
Procedure, shortened: as §1

[11] = target: T11, OR6K6 (Homo sapiens) (UniProt Q8NGW6)
T11 sequence (whole entry): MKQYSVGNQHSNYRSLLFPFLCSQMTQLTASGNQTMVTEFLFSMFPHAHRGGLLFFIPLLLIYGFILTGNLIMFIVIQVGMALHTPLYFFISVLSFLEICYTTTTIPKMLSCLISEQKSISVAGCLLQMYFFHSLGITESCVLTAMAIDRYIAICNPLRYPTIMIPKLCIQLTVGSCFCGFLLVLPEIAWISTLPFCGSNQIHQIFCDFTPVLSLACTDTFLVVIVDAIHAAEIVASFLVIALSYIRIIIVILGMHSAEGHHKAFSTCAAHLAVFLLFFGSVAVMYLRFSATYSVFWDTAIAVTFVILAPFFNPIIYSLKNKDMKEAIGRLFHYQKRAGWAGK
Procedure, shortened: as §1

[12] = target: T12, OR6M1 (Homo sapiens) (UniProt Q8NGM8)
T12 sequence (whole entry): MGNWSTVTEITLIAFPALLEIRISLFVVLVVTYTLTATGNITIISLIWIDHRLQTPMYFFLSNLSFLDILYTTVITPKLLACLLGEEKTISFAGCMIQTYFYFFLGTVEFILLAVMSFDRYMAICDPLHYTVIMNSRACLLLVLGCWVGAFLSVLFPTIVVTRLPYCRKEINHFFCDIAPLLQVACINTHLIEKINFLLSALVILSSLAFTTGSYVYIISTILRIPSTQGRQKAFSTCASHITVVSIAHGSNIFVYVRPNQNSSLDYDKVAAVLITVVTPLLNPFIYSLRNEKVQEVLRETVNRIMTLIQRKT
Procedure, shortened: as §1

[13] = target: T13, OR6N1 (Homo sapiens) (UniProt Q8NGY5)
T13 sequence (whole entry): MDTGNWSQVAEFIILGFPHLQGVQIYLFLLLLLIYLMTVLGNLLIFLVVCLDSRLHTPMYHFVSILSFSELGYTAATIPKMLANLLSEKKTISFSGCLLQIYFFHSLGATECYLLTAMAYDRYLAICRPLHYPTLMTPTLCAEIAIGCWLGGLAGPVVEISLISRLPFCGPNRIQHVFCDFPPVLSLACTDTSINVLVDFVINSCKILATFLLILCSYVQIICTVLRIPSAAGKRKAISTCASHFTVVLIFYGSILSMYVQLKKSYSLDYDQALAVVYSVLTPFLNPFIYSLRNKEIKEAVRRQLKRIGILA
Procedure, shortened: as §1

[14] = target: T14, OR6N2 (Homo sapiens) (UniProt Q8NGY6)
T14 sequence (whole entry): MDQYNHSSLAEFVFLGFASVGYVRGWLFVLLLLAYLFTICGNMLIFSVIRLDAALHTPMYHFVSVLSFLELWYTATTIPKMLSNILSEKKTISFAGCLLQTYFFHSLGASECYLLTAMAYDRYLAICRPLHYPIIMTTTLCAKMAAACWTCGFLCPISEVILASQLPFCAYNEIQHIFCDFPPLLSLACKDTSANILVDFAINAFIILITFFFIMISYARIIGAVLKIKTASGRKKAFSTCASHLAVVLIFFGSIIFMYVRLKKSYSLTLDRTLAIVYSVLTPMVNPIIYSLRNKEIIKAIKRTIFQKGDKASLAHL
Procedure, shortened: as §1

[15] = target: T15, OR6P1 (Homo sapiens) (UniProt Q8NGX9)
T15 sequence (whole entry): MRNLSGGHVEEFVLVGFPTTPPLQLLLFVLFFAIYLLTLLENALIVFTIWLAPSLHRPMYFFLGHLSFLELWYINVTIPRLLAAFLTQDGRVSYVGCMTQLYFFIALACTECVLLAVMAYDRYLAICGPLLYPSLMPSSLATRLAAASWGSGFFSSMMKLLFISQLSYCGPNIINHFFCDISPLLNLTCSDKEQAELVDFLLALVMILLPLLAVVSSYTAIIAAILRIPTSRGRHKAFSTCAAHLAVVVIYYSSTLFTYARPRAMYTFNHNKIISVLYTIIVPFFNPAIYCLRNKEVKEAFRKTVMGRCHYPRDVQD
Procedure, shortened: as §1

[16] = target: T16, OR6Q1 (Homo sapiens) (UniProt Q8NGQ2)
T16 sequence (whole entry): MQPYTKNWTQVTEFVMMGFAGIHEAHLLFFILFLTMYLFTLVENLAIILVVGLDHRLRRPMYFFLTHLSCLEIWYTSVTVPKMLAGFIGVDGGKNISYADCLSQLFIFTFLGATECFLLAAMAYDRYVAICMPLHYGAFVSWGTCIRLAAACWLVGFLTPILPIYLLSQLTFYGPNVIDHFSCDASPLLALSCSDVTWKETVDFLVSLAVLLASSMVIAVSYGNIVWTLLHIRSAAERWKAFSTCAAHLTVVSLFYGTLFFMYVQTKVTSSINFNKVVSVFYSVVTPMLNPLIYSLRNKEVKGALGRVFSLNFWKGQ
Procedure, shortened: as §1

Measured: odorant receptor agonist call;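 note: active if original authors judged signal statistically different from baseline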

CC(=O)c1c(C)c([N+](=O)[O-])c(C(C)(C)C)c([N+](=O)[O-])c1C
inactive: all assays above
